Source: PubChem BioAssay (The Scripps Research Institute Molecular Screening Center)
PLCb3 inh = human PLC-beta3 inhibitors, primary screen, biochemical, fluorescence; 0.18% of 370,000 active; AID 720704, 2013; Purified PLC-beta3, fluorogenic substrate; inhibition, % at 12.2 µM; 1-phosphatidylinositol 4,5-bisphosphate phosphodiesterase beta-3 (Homo sapiens), Q01970;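 also: 0% = median of compound wells on plate and 100% = full blocker control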
ASAP1 inh = inhibitors of human ASAP1 ArfGAP activity, primary screen, biochemical, fluorescence polarization | inhibition, % at 16.5 µM | ASAP1-stimulated ARF1 GTP hydrolysis, GDP FP detection | 0.19% of 360,000 active; in the data active = inhibition above about 25%;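 also: 0% = vehicle with enzyme and substrate and 100% = no enzyme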
ARFGAP1 inh = inhibitors of rat ARFGAP1 GAP activity, primary screen, biochemical, fluorescence polarization, GDP tracer; ADP-ribosylation factor GTPase-activating protein 1 (Rattus norvegicus), Q62848; Arfgap1-stimulated ARF1 GTP hydrolysis, GDP FP detection; inhibition, % at 16.5 µM; 0.26% of 360,000 active;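 active = inhibition above a per-plate limit, mean inhibition of low control wells plus 3 SD, cut at about 25% in these data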;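 also: 0% = DMSO wells with enzyme and 100% = wells lacking Arfgap1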
Target sequence (Q62848 1-136 limits assumed): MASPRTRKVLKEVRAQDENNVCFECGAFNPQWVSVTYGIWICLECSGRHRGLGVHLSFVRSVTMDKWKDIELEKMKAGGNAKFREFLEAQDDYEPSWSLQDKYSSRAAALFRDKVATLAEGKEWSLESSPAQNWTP
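Repeats: one replicate per compound; assay system: rat Arfgap1 catalytic domain, aa 1-136; times: enzyme reaction 120 min at 25 °C after 20 min preincubation; detection: FP of antibody-bound GDP Alexa 633 tracer, ex 620/em 688 nm; benchmarks: high control wells lacking Arfgap1, low control full reaction with DMSO; reagent: human ARF1(Δ1-17)-GTP substrate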
HGIII-sPLA2 inh = human group III sPLA2 inhibitors, primary screen, biochemical, QFRET, BODIPY PC-A2 liposome substrate | 0.56% of 370,000 active | Group 3 secretory phospholipase A2 (Homo sapiens), Q9NZ20 | QFRET BODIPY PC-A2 liposome hydrolysis, fluorescence | inhibition, % at 12.2 µM;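 active = inhibition above mean plus 3 SD of compounds lying within the high and low control bounds, cut at about 19% in these data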;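 also: 0% = median of test compound wells and 100% = no enzyme DMSO wells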
PLC-gamma1 inh = PLC-gamma1 enzyme inhibitors, primary screen, biochemical, fluorescence, purified enzyme; inhibition, % at 12.2 µM; fluorogenic substrate; 1-phosphatidylinositol 4,5-bisphosphate phosphodiesterase gamma-1 (Homo sapiens), P19174; 0.84% of 370,000 active; AID 720700, 2013; in the data active = inhibition above about 9.5%
PLCgamma1 ctr = PLC-gamma1 enzyme inhibitors, counter-screen for PLC-beta3 inhibitor project, biochemical, fluorescence | shares compounds with PLC-gamma1 inh | purified PLC-gamma1, fluorogenic substrate | inhibition, % at 12.3 µM | 3.1% of 3,300 active; in the data active = inhibition above about 9.5%
PLCb3 confirm = PLC-beta3 inhibitor confirmation, biochemical, fluorescence, purified enzyme; shares compounds with PLC-gamma1 inh; fluorogenic substrate fluorescence; inhibition, % at 12.3 µM; 1% of 3,300 active; AID 743261, 2014
An asterisk follows results filed as active; · = no result given. In the library only some 1.9% were active in any assay of this set; here they are far more common. Rule as the data show it, unless noted: active = inhibition above about 11%; inactive = the rest.

SMILES	PLCb3 inh	ASAP1 inh	ARFGAP1 inh	HGIII-sPLA2 inh	PLC-gamma1 inh	PLCgamma1 ctr	PLCb3 confirm
Nc1nonc1C(=O)NCCNCc1cc(Br)ccc1OCc1ccccc1F	11*	15	-2	-43	9.8*	0	3
COc1ccc(S(=O)(=O)Nc2c(C)nc3nc(C)[nH]n3c2=O)cc1	8	7	-2	7	11*	-8	-2
Cc1cc(N2CCN(CC(C)(C)O)C[C@H]2C)ccc1N1CCN(Cc2ccccc2)[C@@H](C)C1	-12	6	11	10	-8	·	·
O=C(Cn1c(=O)oc2ccccc21)Nc1ccc(Cl)cc1	-1	-17	-5	-7	11*	-3	4
NC(=O)/C(N=Nc1ccccc1)=N/Nc1ccccc1	-3	0	-3	8	1	·	·
CCOC(=O)[C@@]12CCCC=C1N(CCc1ccc(Cl)cc1)C(=O)[C@H]2CC(=O)NCc1cccc2ccccc12	2	·	·	-15	3	·	·
COCCCNc1ncnc2c1sc1nc(-c3ccco3)c3c(c12)CC(C)(C)OC3	-333	3	3	-7	-235	·	·
CC(=O)c1ccc(NS(=O)(=O)c2ccc([N+](=O)[O-])cc2)cc1	17*	5	-13	-5	7	0	0
O=C(CCc1ccccc1)N[C@H]1[C@@H](OC(=O)c2cnccn2)CCC[C@]12C(=O)N(Cc1ccccc1)c1ccccc12	-2	·	·	-2	1	·	·
O=[N+]([O-])c1ccccc1Nc1ccccc1[N+](=O)[O-]	4	-3	7	0	10*	2	2
O=C(C1CCCN(S(=O)(=O)c2cccc3nonc23)C1)N1CCN(c2ccccc2Cl)CC1 (stereo not given)	7	-4	20	-6	14*	-1	4
Cc1cc2c(c(=O)o1)[C@@]1(C(=O)N(C)c3c(Br)cccc31)C1=C(CCCC1=O)O2	4	0	7	-4	1	·	·
O=C(N/C=N/O)C1=NOC(CNc2ncc(C(F)(F)F)cc2Cl)C1 (stereo not given)	8	4	4	-6	10*	-7	-5
CC(=O)N1CCC(N(CCCOC(C)C)C(=O)Nc2ccc(C)c(C)c2)CC1	0	-6	-8	-1	1	·	·
COc1ccc(-c2cc(-c3nnc(SCC(=O)NC4CCCCC4)n3N)[nH]n2)cc1	1	·	·	2	-1	·	·
Nc1cc(Nc2ccccc2)c2nonc2c1[N+](=O)[O-]	2	-5	-7	0	11*	2	1
CCOc1c(Cl)cc(CNCC(O)c2ccccc2)cc1OC (stereo not given)	2	6	6	-10	11*	2	5
Nc1ccc(C(=O)N/N=C\C=C\c2cccc([N+](=O)[O-])c2)cc1	16*	-8	10	9	15*	-17	2
C=CS(=O)(=O)N(Cc1nnn(Cc2ccccc2)c1Br)[C@@H](CC(C)C)C(=O)OC	-1	·	·	9	-3	·	·
Cc1cc(-c2n[nH]c(=S)n2N=Cc2ccc(-c3ccccc3)cc2)n[nH]1	-1	·	·	3	1	·	·
CCCCCCCCCC(=O)N/N=C/c1ccc(C)s1	4	-6	-6	5	10*	-8	-7
CCC[C@H]1[C@@H](OC(=O)NCc2ccc(C(F)(F)F)cc2)CC[C@@]23CCCN2C(=O)CCC[C@@H]13	2	·	·	-8	2	·	·
O=C1c2ccccc2C2Cc3nnccc3CN12 (stereo not given)	-3	-8	11	-6	-3	·	·
COc1ccc(S(=O)(=O)NCCCN2CCOCC2)cc1F	0	-8	-3	4	9.5*	8	1
O=C(CSc1ncnc2c1oc1ccccc12)Nc1nc2ccccc2s1	8	6	0	-3	9.6*	-5	-5
O=C(NCc1ccco1)c1cccc(F)c1	-6	0	10	3	10*	-6	-2
